Test [1] concerns the target T1, Amyloid-beta precursor protein (Homo sapiens, UniProt P05067). Put plainly: Inhibition of amyloid beta (1 to 42) (unknown origin) aggregation incubated at 37 degC for 16 hrs by thioflavin T fluorescence assay. The method, boiled down:
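Aβ42 at 40 μM (in DMSO/PBS pH 6.6), mixed 2:1:1 with sample and 80 μM ThT stock, shaken 15 min, then held at 37 °C for 16 h. Read by ThT fluorescence. IC50 measured only for samples with ≥60% inhibition: six concentrations, three independent experiments, mean % inhibition fitted to a four-parameter variable-slope log(inhibitor)–response curve.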

For the next test, the system named is Drosophila. Put plainly: Enhancement of short-term memory in Drosophila w1118 (isoCJ1) P35*H29.3 model of human Abeta42 transgenic Alzheimer's disease model assessed as increase in performance index at 100 uM fed to flies for 7 days by Pavlovian olfactory learning method. The test is classed as functional, organism-based. The method, boiled down:
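Male flies: elav-GAL4c155 (P35) × UAS-Aβ42 (H29.3) F1, with 2U*H29.3 as normal controls. Newly hatched flies kept about 120 per vial and reared at 28 °C, 42% RH. Fed 100 μM (from 10 mM stock) in 50 μL daily for 4 h, days 2–8. Controls got matching DMSO. Pavlovian olfactory learning done in the dark at 24 °C, 70% RH. Read-out is performance index; two vials per PI.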

Test [2] deals with T1, Amyloid-beta precursor protein. Put plainly: Inhibition of amyloid beta (1 to 42) (unknown origin) aggregation at 100 uM incubated at 37 degC for 16 hrs by thioflavin T fluorescence assay. Summed up:
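Aβ42 prepared at 40 μM in DMSO plus PBS (0.01 M, pH 6.6), mixed 2:1:1 with sample and 80 μM ThT stock. Shaken 15 min, incubated at 37 °C for 16 h, then ThT fluorescence read. Inhibition = (F0−Fi)/F0×100 against no-sample wells. Three independent experiments.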

Calls of active or inactive are those of the source. No cut-off for these calls is given here.

T1 sequence (P05067 whole entry): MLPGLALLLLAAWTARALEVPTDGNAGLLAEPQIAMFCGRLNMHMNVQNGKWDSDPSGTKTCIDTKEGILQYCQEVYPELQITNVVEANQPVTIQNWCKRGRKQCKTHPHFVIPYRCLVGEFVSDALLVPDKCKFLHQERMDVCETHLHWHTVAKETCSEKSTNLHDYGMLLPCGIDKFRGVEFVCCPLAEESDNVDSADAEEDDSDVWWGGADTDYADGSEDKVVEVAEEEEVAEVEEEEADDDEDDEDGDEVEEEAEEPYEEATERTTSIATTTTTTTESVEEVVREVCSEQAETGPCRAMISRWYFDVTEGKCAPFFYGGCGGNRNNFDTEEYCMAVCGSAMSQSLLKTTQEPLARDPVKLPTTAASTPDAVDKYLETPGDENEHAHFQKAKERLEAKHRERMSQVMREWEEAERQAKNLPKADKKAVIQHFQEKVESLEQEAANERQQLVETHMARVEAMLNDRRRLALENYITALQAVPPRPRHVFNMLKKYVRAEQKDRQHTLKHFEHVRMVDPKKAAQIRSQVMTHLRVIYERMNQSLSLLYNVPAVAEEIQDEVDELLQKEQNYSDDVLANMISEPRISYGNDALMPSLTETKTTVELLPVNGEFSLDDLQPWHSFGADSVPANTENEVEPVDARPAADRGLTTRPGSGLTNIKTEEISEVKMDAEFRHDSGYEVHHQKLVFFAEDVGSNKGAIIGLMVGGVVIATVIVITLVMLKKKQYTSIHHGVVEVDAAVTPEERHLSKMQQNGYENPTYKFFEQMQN

The IC50 is the point on the concentration scale where inhibition reaches its midpoint. `C[C@@]12c3ccc4c(c3C(=O)c3occ(c31)C(=O)C[C@H]2O)CCC4=O` [DEMETHOXYVIRIDIN] showed an IC50 in test [1] of 13.4 µM.
What is called inhibition is the percentage by which the read-out fell short of the control. A lower inhibition goes with a response near the control. Turning to `C[C@]1(O)c2ccc3c(c2C(=O)c2occ([C@@H](O)CCO)c21)CCC3=O`, in the test on Drosophila, the result was Active. Also, the inhibition in test [2] was 63.5%. In test [1], the IC50 amounted to 95.9 µM.
With `C[C@]1(O)c2ccc3c(c2C(=O)c2occ(CCCO)c21)CCC3=O`, the outcome with Drosophila was Active. In test [2], the inhibition was 89.5%. It took 28 µM to reach half-maximal inhibition in test [1] (IC50).
Turning to `O=C(O[C@@H]1Cc2c(O)cc(O)cc2O[C@@H]1c1cc(O)c(O)c(O)c1)c1cc(O)c(O)c(O)c1` [EPIGALOCATECHIN GALLATE], the inhibition in test [2] turned out to be 95.1%. In test [1], this compound returned a concentration for half-maximal inhibition (IC50) of 0.5 µM.
With `C[C@]12CCC(=O)c3coc(c31)C(=O)C1=C2[C@@H](O)C[C@]2(C)C(=O)CC[C@@H]12`, in the test with Drosophila, the result was Active. The compound also yielded an inhibition in test [2] of 98.8%. This compound displayed an IC50 in test [1] of 1.2 µM.
`C[C@]12CC[C@H](O)c3coc(c31)C(=O)C1=C2[C@@H](O)C[C@]2(C)C(=O)CC[C@@H]12`: the outcome with Drosophila was Active. This compound gave an inhibition in test [2] of 54.6%.
Consider `C[C@@]12C(=O)CC[C@H]1C1=C(C[C@H]2O)[C@@]2(C)CC[C@H](O)c3coc(c32)C1=O`, for which the result with Drosophila was Active. In test [2], the inhibition was 70.4%. For the same compound, half-maximal inhibition in test [1] (IC50) required 43.5 µM.
Turning to `C[C@@]12c3ccc4c(c3C(=O)c3occ(c31)[C@@H](O)C[C@@H]2O)CCC4=O`, the result in the test on Drosophila was Active. This compound gave an inhibition in test [2] of 99%. In test [1], this compound had an IC50 of 10.1 µM.
Regarding `C[C@]1(O)c2ccc3c(c2C(=O)c2occ(CCO)c21)CCC3=O`, the outcome in the test with Drosophila was Active. Further, the inhibition in test [2] worked out at 62.8%. The compound further yielded an IC50 in test [1] of 34.3 µM.
In the same order, the values of `C[C@@]1(O)c2ccc3c(c2C(=O)c2occ([C@@H](O)CCO)c21)CCC3=O` are “Active”, 80.5% and 71.9 µM.

The values are drawn from ChEMBL document CHEMBL3580580, “Nodulisporiviridins A-H, Bioactive Viridins from Nodulisporium sp” (J Nat Prod, 2015).
